Bioassay records from PubChem.
This is a sample that favours compounds with a hit; in the whole collection about 3.4% have one here.
S100A4 inh HTS: blocks human S100A4 binding to myosin IIA peptide | P26447 | S100A4/TAMRA-MyoIIA peptide fluorescence polarization | inhibition, % at 10.7 µM | 0.14% of 360,000 active | AID 652163;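 active = mean inhibition of at least 70% across replicates, with every replicate also reaching that level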
Target sequence (P26447 whole entry, looked up): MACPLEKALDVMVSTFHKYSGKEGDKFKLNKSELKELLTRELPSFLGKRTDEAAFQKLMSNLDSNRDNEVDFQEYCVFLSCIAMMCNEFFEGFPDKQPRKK
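Material: human S100A4 monomer with TAMRA-labelled myosin IIA peptide; buffer or medium: HEPES pH 7.2 with CaCl2, KCl, NaCl, DTT, Triton; compound dosing: one concentration per compound; schedule: 5 min incubation before reading; benchmarks: neutral control DMSO, positive control TFP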
Ecoli rRNA inh: selective bacterial rRNA inhibition in E. coli; 1.6% of 350,000 active; E. coli WT GFP vs humanized-ribosome RFP mutants, fluorescence, 24 h; hits give low values; DMSO median 0, no signal -100; GFP signal change (wild-type ribosome), % (test concentration not listed);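 active = significant combined selectivity score with lowered wild-type GFP, culture density cut under 30%, mutant RFP and density less affected; inactive = any of these conditions unmet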
AF4-AF9 inh: MLL-AF4/AF9 protein interaction inhibition; 0.47% of 350,000 active; AlphaScreen, biotin-AF4 peptide binding to FLAG-AF9; AID 651704; P42568; inhibition, % at 10 µM;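 active = every replicate reaching a set inhibition limit, whatever the replicate mean, cut at about 25% in these data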
ERAP1 HTS inh: blocks human ERAP1 aminopeptidase activity; Q9NZ08; recombinant ERAP1, Leu-AMC fluorescence, 60 min; inhibition, % at 10.7 µM; 0.15% of 340,000 active; AID 652197;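 active = mean replicate inhibition of at least 30%, or all replicates individually reaching that 30% level; inactive = mean below 30% and not every replicate reaching it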
E-sel inducer: induces E-selectin expression in human endothelial cells; 0.37% of 260,000 active; AID 686992; P16581; activation, % at 7.58 µM; HUVEC E-selectin immunofluorescence imaging; normalized: neutral wells 0, TNF-alpha wells 100;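 active = mean E-selectin-positive cell signal at least 10% of the positive control, reached in at least 60% of replicates, without over 20% cell loss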
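System: HUVEC / Compound: single concentration / Signal: immunofluorescence imaging / Read-out: percent E-selectin-positive cells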
SIRT5 block: blocks human SIRT5 desuccinylation of peptide. inhibition, % at 15 µM. Q9NXA8. 1.1% of 330,000 active. Purified SirT5, succinyl-peptide AMC, trypsin-coupled fluorescence; in the data active = inhibition above about 15%
Target sequence (Q9NXA8 whole entry, looked up): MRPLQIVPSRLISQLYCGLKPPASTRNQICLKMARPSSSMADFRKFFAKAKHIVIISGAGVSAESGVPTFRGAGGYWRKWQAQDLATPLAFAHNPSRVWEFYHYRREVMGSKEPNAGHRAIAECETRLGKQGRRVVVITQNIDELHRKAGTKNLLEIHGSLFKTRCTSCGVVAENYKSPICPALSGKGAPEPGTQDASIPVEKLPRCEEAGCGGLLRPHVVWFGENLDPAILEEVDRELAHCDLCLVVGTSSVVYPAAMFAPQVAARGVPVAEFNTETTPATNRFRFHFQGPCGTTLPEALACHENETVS
Numbers stand for hits.

For N#Cc1ccc(C(=O)N2CCC3CC2c2cc(N4CCCCC4)ccc23)cc1 (centres undefined) the results were S100A4 inh HTS inactive, Ecoli rRNA inh -33, AF4-AF9 inh inactive, ERAP1 HTS inh inactive and SIRT5 block inactive.
Screening CCC1CN(C(=O)NCc2ccccc2)c2cc(Cl)ccc2O1 (centres undefined) returned S100A4 inh HTS inactive, Ecoli rRNA inh inactive, AF4-AF9 inh inactive, ERAP1 HTS inh inactive, E-sel inducer inactive and SIRT5 block inactive.
COc1ccc(N(C(=O)CSCC(=O)Nc2cc(C)on2)C(C(=O)NC2CCCCC2)c2ccc(O)c(O)c2)cc1 (centres undefined) was read as S100A4 inh HTS inactive, Ecoli rRNA inh -18.1, AF4-AF9 inh inactive, ERAP1 HTS inh inactive, E-sel inducer inactive and SIRT5 block inactive.
`COc1cc(NS(=O)(=O)c2ccc(Nc3nc(-c4cccc([N+](=O)[O-])c4)cs3)cc2)nc(OC)n1` gave S100A4 inh HTS inactive, Ecoli rRNA inh inactive, AF4-AF9 inh inactive, ERAP1 HTS inh inactive, E-sel inducer inactive and SIRT5 block 19.
Screening O=C(NCCOc1ccccc1)C1CCN(C(=O)Nc2ccccc2)CC1 returned S100A4 inh HTS inactive, Ecoli rRNA inh inactive, AF4-AF9 inh inactive, ERAP1 HTS inh inactive and E-sel inducer inactive.
`C[C@@H]1CN([C@H](C)CO)C(=O)c2cc(C#C[C@@H](C)O)cnc2O[C@@H]1CN(C)C(=O)c1ccccc1F` gave S100A4 inh HTS inactive, Ecoli rRNA inh inactive, AF4-AF9 inh inactive, ERAP1 HTS inh inactive and SIRT5 block inactive.
For N#Cc1ccc(-c2ccc3c(c2)[C@@H]2[C@@H](CCN2S(=O)(=O)c2cccc(F)c2)[C@H](CO)N3)cc1 the results were S100A4 inh HTS inactive, Ecoli rRNA inh inactive, AF4-AF9 inh inactive, ERAP1 HTS inh inactive, E-sel inducer inactive and SIRT5 block inactive.
For Cc1ccc(CN2C(=O)CCC2C(=O)NCCN2CCN(c3cccc(Cl)c3)CC2)cc1 (centres undefined) the results were S100A4 inh HTS inactive, Ecoli rRNA inh inactive, AF4-AF9 inh inactive, ERAP1 HTS inh 30.6, E-sel inducer inactive and SIRT5 block inactive.
`CO[C@H]1CN(C)C(=O)c2cc(NC(=O)NC3CCCC3)ccc2OC[C@@H](C)N(CC2CC2)C[C@H]1C` gave S100A4 inh HTS inactive, Ecoli rRNA inh inactive, AF4-AF9 inh inactive, ERAP1 HTS inh inactive, E-sel inducer inactive and SIRT5 block inactive.
`C[C@H](CO)N1C[C@H](C)[C@@H](CN(C)C(=O)[C@H](Cc2ccccc2)N(C)C)OCc2ccccc2-c2c(n(C)c3ccccc23)C1=O` gave S100A4 inh HTS inactive, Ecoli rRNA inh inactive, AF4-AF9 inh 36.7, ERAP1 HTS inh inactive, E-sel inducer inactive and SIRT5 block inactive.
CCC(=O)N1[C@H](CN(CC)C(C)=O)[C@@H](c2ccc(-c3cccnc3)cc2)[C@@H]1CO was read as S100A4 inh HTS inactive, Ecoli rRNA inh inactive, AF4-AF9 inh inactive, ERAP1 HTS inh inactive, E-sel inducer inactive and SIRT5 block inactive.
For O=C(Nc1ccc(F)cc1)N[C@@H]1CC[C@@H](CC(=O)N2CCOCC2)O[C@@H]1CO the results were Ecoli rRNA inh inactive, AF4-AF9 inh inactive, E-sel inducer inactive and SIRT5 block inactive.
O=C(NC1CCCC1)C1C(c2ccc(C(F)(F)F)cc2)=Nc2ccccc2N1C(=O)c1ccco1 (centres undefined) was read as S100A4 inh HTS inactive, ERAP1 HTS inh inactive, E-sel inducer inactive and SIRT5 block inactive.
`O=C(O)/C=C/c1ccc(O)cc1` gave S100A4 inh HTS inactive and AF4-AF9 inh inactive.
For C[C@H](O)C#Cc1ccc2c(c1)O[C@@H](CN(C)Cc1ccccc1)[C@H](C)CN([C@H](C)CO)S2(=O)=O the results were S100A4 inh HTS inactive, Ecoli rRNA inh inactive, AF4-AF9 inh inactive, ERAP1 HTS inh inactive, E-sel inducer inactive and SIRT5 block inactive.
`COc1ccc(C(C)=O)cc1CSc1nnc(Nc2ccc(C)cc2C)s1` gave S100A4 inh HTS inactive, Ecoli rRNA inh inactive, AF4-AF9 inh inactive and ERAP1 HTS inh inactive.
For C[C@@H]1CN([C@H](C)CO)C(=O)c2c(c3ccccc3n2C)-c2ccccc2CO[C@H]1CN(C)S(=O)(=O)c1ccccc1 the results were S100A4 inh HTS 131, Ecoli rRNA inh inactive, AF4-AF9 inh inactive, ERAP1 HTS inh inactive, E-sel inducer inactive and SIRT5 block inactive.
For CCCC#Cc1ccc2c(c1)O[C@@H](CN(C)C(=O)Nc1ccc(OC)cc1)[C@@H](C)CN([C@H](C)CO)S2(=O)=O the results were S100A4 inh HTS inactive, Ecoli rRNA inh inactive, AF4-AF9 inh inactive, ERAP1 HTS inh inactive and SIRT5 block inactive.
`Nc1c(C(=O)c2ccccc2)sc2nsc(SCCN3CCOCC3)c12` gave S100A4 inh HTS inactive, Ecoli rRNA inh -27, AF4-AF9 inh inactive, ERAP1 HTS inh inactive, E-sel inducer inactive and SIRT5 block inactive.
`C[C@@H]1CN([C@H](C)CO)C(=O)Cc2cc(NC(=O)CCCCCC(=O)Nc3ccccc3N)ccc2O[C@@H]1CN(C)Cc1ccc(Oc2ccccc2)cc1` gave S100A4 inh HTS inactive, Ecoli rRNA inh inactive, AF4-AF9 inh inactive, ERAP1 HTS inh inactive and SIRT5 block 16.0.
Cc1ccccc1S(=O)(=O)N(C)C[C@H]1OCc2ccccc2-c2c(n(C)c3ccccc23)C(=O)N([C@H](C)CO)C[C@@H]1C was read as S100A4 inh HTS inactive, Ecoli rRNA inh inactive, AF4-AF9 inh inactive, ERAP1 HTS inh inactive, E-sel inducer inactive and SIRT5 block inactive.
For COc1ccc(CC(=O)O/N=C(\N)c2ccncc2)cc1 the results were S100A4 inh HTS inactive, Ecoli rRNA inh inactive, AF4-AF9 inh inactive, ERAP1 HTS inh inactive, E-sel inducer inactive and SIRT5 block inactive.
Screening COc1ccc2c3c([nH]c2c1)[C@@H](CO)N(Cc1ccccc1)CC31CN(C)C1 returned S100A4 inh HTS inactive, Ecoli rRNA inh inactive, AF4-AF9 inh inactive, ERAP1 HTS inh 71.0, E-sel inducer inactive and SIRT5 block inactive.
Screening C[C@H]1CN([C@@H](C)CO)C(=O)Cc2cc(NC(=O)c3ccncc3)ccc2O[C@@H]1CN(C)C(=O)Nc1cccc2ccccc12 returned S100A4 inh HTS inactive, Ecoli rRNA inh inactive, AF4-AF9 inh inactive, ERAP1 HTS inh inactive, E-sel inducer inactive and SIRT5 block inactive.
For CCCNC(=O)C[C@H]1CC[C@@H]2[C@H](COC[C@H](O)CN2Cc2ccc(Cl)c(Cl)c2)O1 the results were S100A4 inh HTS inactive, Ecoli rRNA inh inactive, AF4-AF9 inh inactive, ERAP1 HTS inh inactive, E-sel inducer inactive and SIRT5 block inactive.
`CN(/N=C/c1cc(Cl)cc(Cl)c1O)C(=S)NC(C)(C)C` gave S100A4 inh HTS inactive, Ecoli rRNA inh inactive, AF4-AF9 inh inactive and E-sel inducer 71.
For Cc1cc(C)cc(CSCC(=O)N/N=C/c2ccc(OCC(=O)NCc3ccco3)cc2)c1 the results were S100A4 inh HTS inactive, Ecoli rRNA inh inactive, AF4-AF9 inh inactive, ERAP1 HTS inh inactive and SIRT5 block 20.
